18 molecules from PubChem BioAssay can be followed below.

The structures appear in SMILES notation. Values without a mark were called inactive. Records with an inconclusive call do not appear. Calls of active or inactive are those of the source.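 Rule for the calls, unless noted: active = RAM network inhibition above 8.4% in each of two replicates, 3 SD over the compound average; inconclusive = above 8.4% inhibition in only one replicate; inactive = 8.4% inhibition or less in each replicate.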

Assay [1] in a line: S. cerevisiae growth inhibition in permissive medium (OD615), pilot counter-assay for S. cerevisiae lifespan shortening project, permissive growth control (AID 705;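 active = growth inhibition above 25% in both replicates, a cutoff set 3 SD above the mean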). The conditions noted are these: OD615, 24 h, at 10 µM, active compounds read high. Summed up: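 System: engineered DeaD yeast; Medium: permissive raffinose/galactose medium; Compound dosing: 10 µM single dose, 0.25% DMSO; Incubation: 4 h cell pre-growth, 24 h exposure at 30 °C; Technique: OD at 615 nm; Evaluation: growth inhibition from lowered OD615 after 24 h.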

The nature of assay [2]: S. cerevisiae growth inhibition in restrictive medium, OD615, pilot screen, restrictive growth control, yeast lifespan reduction project (AID 706;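 active = growth inhibition above a set limit, 3 SD over mean compound inhibition, in both replicates, cut at about 43% in these data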;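 note: modified DeaD lifespan yeast strain shifted to restrictive glucose medium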). The settings on record: OD615, 48 h, at 10 µM, active compounds read high. The method, boiled down: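 Material: modified S. cerevisiae; buffer or medium: CSMM-D glucose medium; doses: one concentration, 10 µM final, 0.25% DMSO; incubation: 48 h compound exposure at 30 °C; detection: optical density at 615 nm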

Assay [3] in a line: doxorubicin toxicity protection in MRP-1 cells – H69AR cells, CellTiter-Glo, duplicate, MRP-1 activator project, pilot screen (AID 807;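 active = viability increase at or above a cutoff of the median across tested compounds plus 3 SD, cut at about 8.5% in these data, passing the limit was not always enough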;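 note: compound pretreatment 18-22 h then 72 h combined with doxorubicin; 0% = doxorubicin alone and 100% = vehicle without doxorubicin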). The conditions noted are these: H69AR viability with doxorubicin, CellTiter-Glo luminescence; at 10 µM; active compounds read high.
Assay [4] can be described thus: viability of HCT116 without oncogenic beta-catenin – human colon tumor cells, pilot screen (AID 823;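 active = cell viability at or below a set limit in both duplicate runs, the limit being the all-compound median minus 4 SD, cut at about 23% in these data, passing the limit was not always enough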;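 note: 0% = wells killed by 20 µM Hyamine and 100% = untreated DMSO cell wells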). The settings on record: HCT116 beta-catenin knockout viability, CellTiter-Glo, 60 h; at 10 µM; active compounds read low.
The nature of assay [5]: viability of PTEN-null HCT116 cells – cell-based, HCT116 clonal line, CellTiter-Glo, pilot screen (AID 824;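 active = viability at or below 27.92% in each of two runs, the all-compound median minus 4 SD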;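 note: 0% = 20 µM Hyamine control and 100% = vehicle cell control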). The settings on record: HCT116 PTEN-deleted viability, 60 h, at 10 µM, active compounds read low.
Assay [6] is described as follows: RAM pathway blockade in budding yeast – dse1pr::URA3 reporter, 5-FOA selection, pilot screen (AID 869;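 active = inhibition over a set limit, the all-compound mean plus 3 SD, in both replicate runs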;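 note: 0% = DMSO wells with no growth and 100% = 10 µM 1-NA-PP1 with full growth; RAM network block rescues cells from 5-FOA so hits raise OD615 growth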). The conditions noted are these: S. cerevisiae dse1pr::URA3 5-FOA growth, OD615, 2 d; at 10 µM; active compounds read high; strain carries analog-sensitive mutant Cbk1 kinase.
The nature of assay [7]: RAM signaling pathway blockade in yeast – S. cerevisiae, Pdr1DBD-CYC8 efflux-inhibited sensitized strain, primary screen (AID 1298).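 Note: 0% = DMSO untreated cells without growth and 100% = 10 µM 1-NA-PP1 full growth; higher means more yeast growth rescued from 5-FOA killing.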 The conditions noted are these: S. cerevisiae cbk1-as DSE1-URA3 strain, 5-FOA growth OD615, 2 d; at 50 µM; active compounds read high.

In the case of `CCN(CC)CCCNC(=O)C1c2ccccc2C(=O)N(C)C1c1ccc(OC)cc1` (stereo unspecified), the growth inhibition in assay [1] is -23%; in assay [2], -20.7%. Besides, in assay [3], the viability increase was 0.37%. The viability in assay [4] was 96.5%; in assay [5], 97.3%. Moreover, in assay [6], the inhibition is 3.1%. Moreover, the RAM network inhibition in assay [7] is 2.54%.

For `Cc1c(C(=O)N2CCN(CCc3ccccc3)CC2)oc2ccccc12`, the growth inhibition in assay [1] is -0.01%; in assay [2] it was 7.52%. Besides, the viability increase in assay [3] was -1.75%. The viability was 100% in assay [4] and 94.7% in assay [5]. For the same molecule, the inhibition in assay [6] is 0.455%. Moreover, in assay [7], the RAM network inhibition was 1.34%.

As for `CCCCCn1c(C(C)NC(=O)CCC)nc2ccccc21` (stereo unspecified), the growth inhibition in assay [1] was -3.78%; in assay [2], -2.23%. For the same molecule, the viability increase in assay [3] is -1.22%. Besides, the figures for the viability in assay [4] and in assay [5] were 85.7% and 88.7%, respectively. Further, in assay [6], the inhibition was -0.165%. In addition, in assay [7], the RAM network inhibition is 2.32%.

For the molecule `CCOC(=O)c1cnn2c(C(F)(F)F)cc(-c3ccccc3)nc12`, the growth inhibition in assay [1] is -6.86%; in assay [2], -9.75%. The viability increase in assay [3] is -3.13%. Besides, the viability in assay [4] is 84%; in assay [5] it was 86.9%. Moreover, the inhibition in assay [6] was 2.29%. In addition, in assay [7], the RAM network inhibition is 2.4%.

As for `COc1ccc(-n2c(SCC(=O)Nc3cc(C)on3)nc3c(c2=O)SCC3)cc1`, the results for the growth inhibition in assay [1] and in assay [2] were -13.1% and -6.83%, respectively. The viability increase in assay [3] was 0.28%. Also, the viability was 112% in assay [4] and 95.5% in assay [5]. The inhibition in assay [6] was 4.46%. Also, the RAM network inhibition in assay [7] was 6.81%.

`CC1(C)CC(N2CCN(c3ccccc3)CC2)=CC(=[N+]2CCCC2)C1`: the growth inhibition in assay [1] was -2.24%; in assay [2], -20.8%. In addition, the viability increase in assay [3] was -3.22%. Further, the viability is 18.1% (active) in assay [4] and 18.4% (active) in assay [5]. The inhibition in assay [6] was 1.37%. Moreover, the RAM network inhibition in assay [7] was 0.52%.

On to `Cc1cc(C)c2c(N)c(C(=O)Nc3nccs3)sc2n1`, for which the growth inhibition in assay [1] was 0.355%; in assay [2], 16.4%. Moreover, in assay [3], the viability increase is -5.52%. Further, the viability in assay [4] was 87.8%; in assay [5], 90.5%. The inhibition in assay [6] is 2%. Further, in assay [7], the RAM network inhibition was -0.11%.

As to `CC(C)C(=O)Nc1c(C(=O)c2ccc(F)cc2)oc2ccccc12`, the growth inhibition in assay [1] was -8.13%; in assay [2], -2.55%. Besides, the viability increase in assay [3] is 0.04%. Also, the viability in assay [4] was 105%; in assay [5] it was 91.2%. Further, the inhibition in assay [6] is 1.55%. The RAM network inhibition in assay [7] is 1.81%.

Regarding `CCn1cc(Br)c(C(=O)Nc2ccc(F)c(Cl)c2)n1`, the results for the growth inhibition in assay [1] and in assay [2] were 0.5% and -5.7%, respectively. Moreover, in assay [3], the viability increase is -3.96%. The viability in assay [4] is 84.1%; in assay [5], 80.6%. For the same molecule, the inhibition in assay [6] is -0.565%. Besides, the RAM network inhibition in assay [7] is -0.16%.

With `NC(=O)CCc1c[nH]c2ccccc12`, the growth inhibition is -1.2% in assay [1] and -4.15% in assay [2]. Also, in assay [3], the viability increase is -3.35%. For the same molecule, the viability in assay [4] was 91%; in assay [5], 94.2%. For the same molecule, the inhibition in assay [6] was 2.47%. In addition, the RAM network inhibition in assay [7] is 5.98%.

Regarding `CCC(Oc1ccccc1)C(=O)Nc1cc(C)on1` (stereo unspecified), the growth inhibition in assay [1] was -8.55%; in assay [2], -7.2%. The viability increase in assay [3] is -0.57%. The viability was 108% in assay [4] and 90.2% in assay [5]. Besides, the inhibition in assay [6] was 0.86%. Moreover, the RAM network inhibition in assay [7] was 0.2%.

Regarding `CCOC(=O)C1Cn2c(nc3c(c2=O)C(C)(CC)Cc2ccccc2-3)S1` (stereo unspecified), the growth inhibition in assay [1] is -4.55%; in assay [2] it was 5.55%. Besides, the viability increase in assay [3] is -2.18%. For the same molecule, the viability in assay [4] is 82.1%; in assay [5] it was 77.7%. Moreover, the inhibition in assay [6] is 1.5%. In addition, the RAM network inhibition in assay [7] was 3.03%.

With `CCOC(=O)c1ccc(NC(=O)CSc2nc(C)cc(=O)[nH]2)cc1`, the values for the growth inhibition in assay [1] and in assay [2] were -7.82% and 8.13%, respectively. The viability increase in assay [3] was -1.06%. In addition, the viability in assay [4] was 98.5%; in assay [5], 100%. For the same molecule, in assay [6], the inhibition was -0.79%. Besides, the RAM network inhibition in assay [7] was 0.78%.

In the case of `Cc1ccc(C2CC(c3ccc(Cl)cc3)n3nc(N)nc3N2)cc1` (stereo unspecified), the growth inhibition is 1.88% in assay [1] and 7.93% in assay [2]. The viability increase in assay [3] was -0.27%. For the same molecule, the viability in assay [4] is 93.9%; in assay [5] it was 93.5%. In addition, the inhibition in assay [6] is 1.9%. For the same molecule, the RAM network inhibition in assay [7] was 8.2%.

Turning to `Cn1c(NCc2ccccc2Cl)nc2ccccc21`, the growth inhibition in assay [1] was -5.4%; in assay [2] it was -11.6%. In addition, the viability increase in assay [3] was 0.98%. Also, the viability was 97.5% in assay [4] and 92.8% in assay [5]. For the same molecule, the inhibition in assay [6] is 0.3%. In addition, the RAM network inhibition in assay [7] was 1.78%.

On to `O=C(NC(=O)c1ccccc1)OCC(F)(F)F`, for which the growth inhibition is -6.06% in assay [1] and -1.48% in assay [2]. For the same molecule, in assay [3], the viability increase was 0.71%. Moreover, the figures for the viability in assay [4] and in assay [5] were 98.9% and 103%, respectively. Besides, the inhibition in assay [6] was 0.34%. In assay [7], the RAM network inhibition was 3.03%.

On to `CC(C)(C)n1nc2c(c1NC(=O)Cc1ccc(F)cc1)CSC2`, for which the values for the growth inhibition in assay [1] and in assay [2] were 1.52% and -7.53%, respectively. Besides, the viability increase in assay [3] was -0.87%. For the same molecule, the viability in assay [4] was 94%; in assay [5], 88.2%. Besides, the inhibition in assay [6] was 2.36%. Moreover, the RAM network inhibition in assay [7] is 5.41%.

With `CCOC(=O)CSc1n[nH]c(-c2ccco2)n1`, the growth inhibition is -16.1% in assay [1] and -17% in assay [2]. In addition, in assay [3], the viability increase was -1.01%. Also, the viability in assay [4] is 93.8%; in assay [5], 102%. Also, the inhibition in assay [6] was 0.85%. The RAM network inhibition in assay [7] was 4.21%.
